{"data": "Results of several laboratories", "BCHE": "Cholinesterase (BCHE, Equus caballus, UniProt P81908)", "C3AR1": "C3a anaphylatoxin chemotactic receptor (C3AR1, Homo sapiens, UniProt Q16581)", "note": "Each line is one published result; the experiments were not run side by side."}
{"Structure (SMILES)": "CCN(C)C(=O)Oc1ccc(/C=C/C(=O)NC2CCN(Cc3ccccc3)CC2)cc1", "target": "BCHE", "test": "enzyme activity, inhibitor, Ellman", "endpoint": "IC50", "value": "16.3 µM"}
{"Structure (SMILES)": "O=C(N1CCC2(CC1)C[C@@H](CN1CCCCS1(=O)=O)CCO2)C1(c2ccccc2)CCCC1", "target": "DHX58 (Homo sapiens, UniProt Q96C10)", "test": "ATPase activity, inhibitor", "endpoint": "IC50", "value": "> 50 µM"}
{"Structure (SMILES)": "CCOc1ccc(/C=C/C(=O)N2CCCC(NC(=O)OC(C)(C)C)C2)cc1OC (stereo not shown)", "target": "BCHE", "test": "enzyme activity, inhibitor, Ellman", "endpoint": "IC50", "value": "13.5 µM"}
{"Structure (SMILES)": "CC(C)C[C@H](NC(=O)[C@@H](N)[C@@H](C)O)C(=O)N[C@@H](CCC(N)=O)C(=O)N1CCC[C@H]1C(=O)N1CCC[C@H]1C(=O)N[C@@H](C)C(=O)N[C@@H](CO)C(=O)N[C@@H](CO)C(=O)N[C@@H](CCCNC(=N)N)C(=O)N[C@H](CCCNC(=N)N)C(=O)N[C@@H](CCCNC(=N)N)C(=O)N[C@@H](Cc1c[nH]cn1)C(=O)N[C@@H](Cc1ccccc1)C(=O)N[C@@H](Cc1c[nH]cn1)C(=O)N[C@@H](Cc1c[nH]cn1)C(=O)N[C@@H](C)C(=O)N[C@@H](CC(C)C)C(=O)N1CCC[C@H]1C(=O)N1CCC[C@H]1C(=O)NCC(=O)N[C@@H](CCCNC(=N)N)C(=O)O", "target": "C3AR1", "test": "β-arrestin recruitment, agonist", "endpoint": "EC50", "value": "97 nM"}
{"Structure (SMILES)": "CC(C)(C)OC(=O)NC1CCCN(C(=O)/C=C/c2ccc(Cl)cc2)C1 (stereo not shown)", "target": "BCHE", "test": "enzyme activity, inhibitor, Ellman", "endpoint": "IC50", "value": "> 50 µM"}
{"Structure (SMILES)": "O=C(O)C(/C=C/c1ccc(Cl)cc1)=N\\Nc1nc(-c2ccccc2)cs1", "target": "BCHE", "test": "enzyme activity, inhibitor", "endpoint": "IC50", "value": "2.03 µM"}
{"Structure (SMILES)": "CC(C)C[C@H](NC(=O)[C@@H](N)[C@@H](C)O)C(=O)N[C@@H](CCC(N)=O)C(=O)N1CCC[C@H]1C(=O)N1CCC[C@H]1C(=O)N[C@@H](C)C(=O)N[C@@H](CO)C(=O)N[C@@H](CO)C(=O)N[C@@H](CCCNC(=N)N)C(=O)N[C@H](CCCNC(=N)N)C(=O)N[C@@H](CCCNC(=N)N)C(=O)N[C@@H](Cc1c[nH]cn1)C(=O)N[C@@H](Cc1ccccc1)C(=O)N[C@@H](Cc1c[nH]cn1)C(=O)N[C@@H](Cc1c[nH]cn1)C(=O)N[C@@H](C)C(=O)N[C@@H](CC(C)C)C(=O)N1CCC[C@H]1C(=O)N1CCC[C@H]1C(=O)N[C@@H](C)C(=O)N[C@@H](CCCCNC(=N)N)C(=O)O", "target": "C3AR1", "test": "G protein activation, agonist, BRET", "endpoint": "EC50", "value": "259 nM"}
{"Structure (SMILES)": "COc1ccc(-c2csc(N/N=C(/C=C/c3c(Cl)cccc3Cl)C(=O)O)n2)cc1", "target": "BCHE", "test": "enzyme activity, inhibitor", "endpoint": "IC50", "value": "5.01 µM"}
{"Structure (SMILES)": "COc1cc(CCC(=O)N2CCC(Cc3ccccc3)CC2)ccc1OC(=O)N(C)C", "target": "BCHE", "test": "enzyme activity, inhibitor, Ellman", "endpoint": "IC50", "value": "1.3 µM"}
{"Structure (SMILES)": "COc1cc2c(cc1OC)CN(CCc1ccc(NC(=O)c3cccc4c(=O)c5cccc(OC)c5[nH]c34)cc1)CC2", "target": "D(1A) dopamine receptor (DRD1, Homo sapiens, UniProt P21728)", "test": "cell-free assay", "endpoint": "Ki", "value": "> 10 µM"}
